# bCat nuc transl: beta-catenin nuclear translocation modulation; HeLa beta-catenin nuclear translocation, immunofluorescence imaging; nuclear translocation activity, % at 5 µM; hit rate 0.3% among 190,000; AID 1665;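 active = nuclear translocation activity above 50% at 5 µM, with a well cell count of 50 or more; inconclusive = wells under 50 cells across six images, flagged as toxic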;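 note: per-cell ratio of nuclear to cytoplasmic median beta-catenin stain intensity; plate controls were DMSO negative control for no effect and GSK-3 inhibitor IX positive control for full effect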
#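 System: HeLa cells, endogenous beta-catenin; compound dosing: 5 µM primary single dose, 0.1% DMSO, 0.02–20 µM confirmation series; incubation: 24 h compound exposure at 37°C, 5% CO2; signal: beta-catenin immunofluorescence imaging with DAPI; evaluation: % activation, nuclear-to-cytoplasmic median beta-catenin signal ratio per cell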
# Dynein cargo inh: blocks dynein driven cargo transport along microtubules | 3617.4 mouse cells, GR-EGFP nuclear translocation imaging; test concentration mostly 20 µM; stimulated with dexamethasone, 1 µM; hits give low values | z-score, hits read low | hit rate 0.47% among 220,000 | AID 1381;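 active = plate z-score of nuclear minus cytoplasmic receptor signal below a set negative limit, without overly bright fluorescence or cell loss, cut at about -3.5 in these data, passing the limit was not always enough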;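 note: z-score of nuclear minus cytoplasmic ring GR-EGFP intensity difference per well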
#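 Buffer or medium: tet-free, stripped-serum medium; reagent: dexamethasone at 1.0 µM final, 30 min; incubation: 48 h induction, 1 h compound, 30 min dex at 37 °C; measured by: formaldehyde fixation, Hoechst nuclear stain, 10x automated fluorescence imaging; read-out: nuclear-to-cytoplasmic GR-EGFP distribution per well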
# MT stabilizer: microtubule stabilization, imaging screen; hit rate 0.83% among 200,000; % tubulin-high responders, % at 10 µM; AID 2205; HeLa tubulin immunostaining HCS, 24 h; share of cells brighter than vehicle mean+2SD;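 active = plate Z-score above 3 for both tubulin-high and condensed-nucleus cell shares, with cell loss under 80%, at 10 µM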;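 note: anti alpha tubulin signal scored within the nucleus-defined area of each cell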
# Insulin prom up: MIN6 insulin promoter up-regulation; MIN6 insulin promoter-GFP reporter, high-content imaging; hits give high values; z-score at 5 µM; hit rate 0.3% among 190,000;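 active = z-score above 3 at 5 µM with at least 500 cells counted in the well; inconclusive = wells under 500 cells, flagged as cytotoxic or low count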
# Autophagy mod: autophagy modulation, high-content screen. calls only at 10 µM (by protocol). MEF GFP-LC3 puncta imaging; test concentration mostly 10 µM. hit rate 0.98% among 190,000;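 active = percentage of spot-positive cells more than 3 SD above its plate mean, without a fluorescence outlier flag or 80% toxicity; inconclusive = no clear call, values can overlap the other calls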;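 note: spot-positive cell cutoff set from DMSO-treated cells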
# * marks the source's active call; other numbers are inactive results; i = inactive; ? = inconclusive; · = not tested or not shown; + = active, no number. The list is not random: actives were taken first. Their share in the collection is about 2.3%.
SMILES,bCat nuc transl,Dynein cargo inh,MT stabilizer,Insulin prom up,Autophagy mod
CCCCN(CCCNC(=O)CN1C(=O)COc2ccccc21)c1ccccc1,-0.4,0.6,2.5,0.24,+
CC(C)CNC(=S)N(Cc1ccco1)Cc1cc2cc3c(cc2[nH]c1=O)OCCO3,-1.1,0.841,33.4*,-0.17,i
CCCN(Cc1cc2cc(OC)ccc2[nH]c1=O)C(=O)c1ccncc1,-0.4,-0.683,13.0*,0.33,i
Cc1ccc(Cl)cc1NC(=O)c1cnn2c1NC(c1ccco1)CC2C(F)(F)F (centres undefined),·,-0.857,2.0,·,i
Cc1ccc(C(=O)c2cc([N+](=O)[O-])ccc2N2CCOCC2)cc1C,9.6,0.149,19.5*,0.36,i
CC1=CC(=O)c2c(O)ccc(O)c2C1=O,-1.3,-3.93*,4.1,?,i
COc1ccc(S(=O)(=O)N2CCN(Cc3cccc(Cl)c3)CC2)cc1,3.1,-0.818,2.5,-0.34,i
COc1ccc2[nH]c(=O)c(CN(C)C(=O)c3ccncc3)cc2c1,-4.9,-0.641,2.5,-0.65,i
C/C(N)=C(/C#N)C(=O)CSc1cc(C)c2cc(C)cc(C)c2n1,0.4,0.906,3.2,-0.05,+
CC(=O)CCc1ccc(OCCCCN2CCC(Cc3ccccc3)CC2)cc1,-0.3,-0.259,3.5,-0.67,+
COc1cccc(/C=N/n2c(SC)nnc2-c2ccccc2)c1OC,-4.2,-0.387,6.2,-1.21,i
NC(=O)c1ccc(OCC(F)(F)F)nc1,-0.1,0.426,·,-0.56,·
Cc1nc(C)c(-c2csc(Nc3cccc(O)c3)n2)s1,1.0,0.614,7.2,-2.17,i
Cc1nc2c(C)cccc2cc1C(=O)N/N=C/c1cccc([N+](=O)[O-])c1,0.5,0.52,20.3*,0.04,i
O=C(C1CC1)N1CCc2sccc2C1c1ccc(Cl)cc1 (centres undefined),0.1,0.0597,·,·,·
CC(C)n1cc(CN2CCN(CCc3ccccc3)C(CCO)C2)cn1 (centres undefined),-1.4,1.36,5.2,0.28,i
N#C/C(=C\C1=C(N2CCOCC2)C(=C/c2cccc([N+](=O)[O-])c2)/CC1)C(=O)Nc1ccccc1F,2.8,-0.907,i,3.07*,+
COc1ccc(OC)c(NC(=O)c2cnc3ccccn3c2=O)c1,·,3.35,3.4,·,i
COCCCNC(=O)c1cc2c(=O)n(C)c3ccccc3c2n1C,·,-0.408,13.3*,-0.77,i
CCN1C(=O)CC(C(=O)OC)=C1C,-1.3,-0.508,5.4,0.15,i
Cc1cc(F)c(F)c(C(=O)N2C(C)CCCC2C)c1Cl (centres undefined),-0.3,-0.844,2.4,-0.22,i
CC(=O)Nc1ccc(S(=O)(=O)N2CCN(Cc3cccs3)CC2)cc1,-0.1,-0.559,4.4,-0.03,i
Cn1cccc1/C=C1\SC(=Nc2ccc(O)cc2)NC1=O,82.7*,-0.276,·,-0.24,·
COc1ccccc1-n1cnc2cc(NC(=O)c3ccco3)ccc21,61.6*,0.149,51.8*,·,i
Cc1nc2c(C)cccn2c1/C(O)=C1\C(=O)C(=O)N(CCN(C)C)C1c1ccccc1 (centres undefined),-0.1,0.517,·,0.96,·
SMILES,bCat nuc transl,Dynein cargo inh,MT stabilizer,Insulin prom up,Autophagy mod
COC(=O)c1ccc(NC(=O)C(=O)c2cccn2C)cc1,-2.5,1.11,5.5,0.26,i
CCCn1c(SCC(=O)NNC(=O)c2ccccc2)nnc1-c1cccnc1,-1.8,-0.201,·,2.2,·
O=C(N/N=C/c1ccccc1[N+](=O)[O-])C(=O)N1CCCC1,-0.2,-0.915,2.6,0.27,i
Cc1c(Cl)cccc1NC(=O)COC(=O)c1c2c(nc3ccccc13)CCN(Cc1ccccc1)C2,-0.8,-0.114,3.2,-0.22,+
CCc1ccc2nc(NC(=O)c3cc(C)on3)sc2c1,36.3,0.251,38.1*,0.19,i
CCN(CC)c1ccc(NC2=C(Cl)C(=O)c3ccccc3C2=O)cc1,-1.0,-4.42*,2.7,?,i
Cc1cc(N2CCC(C)CC2)c(F)cc1[N+](=O)[O-],0.9,0.015,2.1,-0.26,i
CCCCOc1ccc(CN(C)c2ncnc(N)n2)cc1,27.2,0.19,23.1*,·,i
Cc1[nH]c2ccccc2c1C(=O)CSC(=S)N1CCOCC1,0.1,0.35,·,·,·
Cc1cccc(Nc2nc(-c3c(C)nc4ccccn34)cs2)c1,38.2,1.37,21.3*,-1.11,i
CC(=O)NC(Cc1ccc(C(C)C)cc1)C(=O)NC1CCN(C(=O)c2cccc(C)c2)CC1 (centres undefined),-1.1,1.76,3.5,·,i
CCc1c(C)nc2ncnn2c1Nc1ccc(C)c(C)c1,·,1.28,3.8,·,i
C=CCNCC(=O)N1N=C(c2ccc3ccccc3c2)CC1c1ccc(OC)cc1 (centres undefined),-2.1,-0.239,3.4,0.23,+
N#CC(c1cccc(Cl)c1)c1ccc2c(C(F)(F)F)cc(C(F)(F)F)nc2n1 (centres undefined),0.5,0.526,3.3,?,+
Cc1ccccc1-n1nnnc1SCC(=O)NCC1CCCO1 (centres undefined),1.9,-0.878,8.4,0.14,+
COCCCNC(=O)c1cc(C(=O)c2ccccc2Br)c[nH]1,-0.3,0.632,2.1,-0.42,i
COc1ccc(OC)c(S(=O)(=O)Nc2ccc3c(c2)C(=O)OC3)c1,0.5,-0.271,·,-0.39,·
O=C(Cc1csc(Nc2nc(=S)[nH]c3ccccc23)n1)NCc1ccc(Cl)cc1,0.6,1.24,2.9,0.68,i
Brc1ccc(CSc2nnc(-c3ccccn3)n2Cc2ccco2)cc1,100.1*,-0.91,30.5,-1.31,i
N#C/C(=C\c1ccc(Cl)cc1)c1nc2ncccc2[nH]1,21.2,1.24,41.8*,-0.32,i
O=C1c2ccccc2OC2(C=Cc3ccccc3O2)N1Cc1ccccc1 (centres undefined),48.4,-1.64,42.2*,·,i
COc1ccccc1-c1cc(SC)c(C#N)c(=O)o1,2.1,-2.41,1.7,-0.05,i
Cc1ccc(NC(=O)CC2COc3ccccc3O2)cc1 (centres undefined),0.6,-0.392,2.9,0.19,i
COc1ccccc1/C=N/NC(=O)CSc1cc(C)nc2ccccc12,35.2,-0.901,27.3*,-1.55,i
CCOc1ccc2nc(NC(=S)N(C)C)sc2c1,·,-2.06,1.1,1.12,+
Cc1noc(C)c1COc1ccc(CC(=O)NCc2ccccc2)cc1,29.2,0.321,19.7*,1.12,i
Cc1nn(-c2ccccc2)c2c1C(c1ccc(O)c(O)c1)N1C(=N2)C(Nc2ccccc2)=Nc2ccccc21 (centres undefined),1.1,-3.06,2.6,0.25,+
COc1ccccc1Nc1nnc(SCC2CCCCO2)s1 (centres undefined),0.0,0.937,18.5*,1.15,i
CCOc1ccc2[nH]c(=O)c(CN(CCc3ccccc3)C(=O)N3CCOCC3)cc2c1,0.3,0.196,1.8,5.49*,i

# Assay outcomes from PubChem BioAssay.
